What all share (assay type): functional
Test [1] has as its system Clostridioides difficile. As to the kind of experiment: Antimicrobial activity against Clostridium difficile NCTC 11204 after 48 hrs. Particulars: NCTC 11204, 48 h. The method in brief:
(§1)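 Anaerobes incubated in an anaerobic cabinet for broth MIC determination. Drug-free incubations of the same organisms served as controls. Value is the minimum inhibitory concentration.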

The test system of test [2] is Clostridioides difficile. The experiment in a line: Antimicrobial activity against Clostridium difficile O27 after 48 hrs. In a few lines: as §1
Test [3] has as its system Clostridioides difficile. The experiment in a line: Antimicrobial activity against Clostridium difficile Z162 after 48 hrs. In a few lines:
as §1

Test [4] deals with Clostridioides difficile. As to the kind of experiment: Antimicrobial activity against Clostridium difficile Z229 after 48 hrs. The method in brief:
as §1

Test [5] deals with Staphylococcus epidermidis. The experiment in a line: Antimicrobial activity against Staphylococcus epidermidis NCTC 11047 after 24 hrs. Particulars: NCTC 11047, 24 h. The method in brief:
(§2)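 MIC by dilution in nutrient broth. Anaerobic organisms were incubated in an anaerobic cabinet. Controls were the same organisms incubated without test compound.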

In test [6] the test system is Staphylococcus epidermidis. As to the kind of experiment: Antimicrobial activity against Staphylococcus epidermidis 9 after 24 hrs. The method in brief:
as §2

In test [7] the test system is Staphylococcus epidermidis. As to the kind of experiment: Antimicrobial activity against Staphylococcus epidermidis 4 after 24 hrs. The method in brief:
as §2

In test [8] the test system is Staphylococcus aureus. The experiment in a line: Antimicrobial activity against Staphylococcus aureus ATCC 6538 after 24 hrs. The note with it: ATCC 6538, 24 h. In a few lines:
as §2

Test [9] deals with Staphylococcus aureus. The experiment in a line: Antimicrobial activity against Staphylococcus aureus H1 after 24 hrs. The method in brief:
as §2

Test [10] relates to Staphylococcus aureus. As to the kind of experiment: Antimicrobial activity against Staphylococcus aureus K1 after 24 hrs. The method in brief:
as §2

For test [11], the system named is Staphylococcus aureus. As to the kind of experiment: Antimicrobial activity against methicillin-resistant Staphylococcus aureus A1 after 24 hrs. In a few lines: as §2
Test [12] has as its system Staphylococcus aureus. As to the kind of experiment: Antimicrobial activity against methicillin-resistant Staphylococcus aureus C3 after 24 hrs. In a few lines: as §2
Test [13] has as its system Staphylococcus aureus. As to the kind of experiment: Antimicrobial activity against methicillin-resistant Staphylococcus aureus E1 after 24 hrs. In a few lines: as §2
Test [14] deals with Cutibacterium acnes. As to the kind of experiment: Antimicrobial activity against Propionibacterium acnes NCTC 737 after 48 hrs. Particulars: NCTC 737, 48 h. In a few lines:
as §2

For test [15], the system named is Cutibacterium acnes. The experiment in a line: Antimicrobial activity against Propionibacterium acnes B5 after 48 hrs. In a few lines:
as §1

In test [16] the test system is Cutibacterium acnes. The experiment in a line: Antimicrobial activity against Propionibacterium acnes C3 after 48 hrs. The method in brief:
as §2

Test [17] deals with Cutibacterium acnes. The experiment in a line: Antimicrobial activity against Propionibacterium acnes C5 after 48 hrs. The method in brief:
as §2

Converted amounts (≈) assume the structure as drawn.

In general, MIC refers to the lowest concentration that inhibits growth of the organism. Lower therefore signals inhibition by little substance. With `CC(C)(C)NC(=S)N/N=C/c1ccc([N+](=O)[O-])o1`, the MIC was 128 µg/mL (≈ 474 µM) against Clostridioides difficile [1]; greater than 256 µg/mL against Clostridioides difficile [2]; 128 µg/mL (≈ 474 µM) against Clostridioides difficile [3]; 16 µg/mL (≈ 59.2 µM) in the test with Clostridioides difficile [4]; 128 µg/mL (≈ 474 µM) in [5]; greater than 256 µg/mL in [6]. Also, the MIC in test [7] is greater than 256 µg/mL; with Staphylococcus aureus [8] it was 64 µg/mL (≈ 237 µM); against Staphylococcus aureus [9], greater than 256 µg/mL; against Staphylococcus aureus [10] it was 64 µg/mL (≈ 237 µM); in the test on Staphylococcus aureus [11] it was greater than 256 µg/mL; in the test on Staphylococcus aureus [12], greater than 256 µg/mL. The minimum inhibitory concentration (MIC) was greater than 256 µg/mL with Staphylococcus aureus [13]; 64 µg/mL (≈ 237 µM) in the test with Cutibacterium acnes [14]; 32 µg/mL (≈ 118 µM) against Cutibacterium acnes [15]; 16 µg/mL (≈ 59.2 µM) with Cutibacterium acnes [16]; 16 µg/mL (≈ 59.2 µM) with Cutibacterium acnes [17].

Consider `CN[C@H](CC(C)C)C(=O)N[C@H]1C(=O)N[C@@H](CC(N)=O)C(=O)N[C@H]2C(=O)N[C@H]3C(=O)N[C@H](C(=O)N[C@H](C(=O)O)c4cc(O)cc(O)c4-c4cc3ccc4O)[C@H](O)c3ccc(c(Cl)c3)Oc3cc2cc(c3O[C@@H]2O[C@H](CO)[C@@H](O)[C@H](O)[C@H]2O[C@H]2C[C@](C)(N)[C@H](O)[C@H](C)O2)Oc2ccc(cc2Cl)[C@H]1O` [VANCOMYCIN], for which the minimum inhibitory concentration (MIC) with Clostridioides difficile [1] was found to be 0.5 µg/mL (≈ 0.345 µM); in the test on Clostridioides difficile [2] it was 0.75 µg/mL (≈ 0.518 µM); with Staphylococcus aureus [8] it was 1.5 µg/mL (≈ 1.04 µM); with Cutibacterium acnes [14] it was 0.5 µg/mL (≈ 0.345 µM).

For `CNC(=S)N/N=C/c1ccc([N+](=O)[O-])o1`, the MIC is greater than 256 µg/mL in the test on Clostridioides difficile [1]; 64 µg/mL (≈ 280 µM) against Clostridioides difficile [2]; greater than 256 µg/mL against Clostridioides difficile [3]; 64 µg/mL (≈ 280 µM) against Clostridioides difficile [4]; 16 µg/mL (≈ 70.1 µM) in [5]; 128 µg/mL (≈ 561 µM) in [6]. For the same compound, the MIC is 32 µg/mL (≈ 140 µM) in [7]; 64 µg/mL (≈ 280 µM) in the test with Staphylococcus aureus [8]; 64 µg/mL (≈ 280 µM) with Staphylococcus aureus [9]; 128 µg/mL (≈ 561 µM) with Staphylococcus aureus [10]; 64 µg/mL (≈ 280 µM) in the test with Staphylococcus aureus [11]; greater than 256 µg/mL against Staphylococcus aureus [12]. Besides, the MIC was determined as 64 µg/mL (≈ 280 µM) against Staphylococcus aureus [13]; 16 µg/mL (≈ 70.1 µM) in the test with Cutibacterium acnes [14]; 64 µg/mL (≈ 280 µM) with Cutibacterium acnes [15]; 16 µg/mL (≈ 70.1 µM) with Cutibacterium acnes [16]; 64 µg/mL (≈ 280 µM) in the test on Cutibacterium acnes [17].

Turning to `CC(C)(C)NC(=S)N/N=C/C=C/c1ccco1`, the MIC was greater than 256 µg/mL against Clostridioides difficile [1]; 64 µg/mL (≈ 255 µM) with Clostridioides difficile [2]; greater than 256 µg/mL in the test on Clostridioides difficile [3]; 64 µg/mL (≈ 255 µM) against Clostridioides difficile [4]; greater than 256 µg/mL in test [5]; greater than 256 µg/mL in test [6]. The MIC (in test [7]; in the test with Staphylococcus aureus [8]; in the test with Staphylococcus aureus [9]; against Staphylococcus aureus [10]; against Staphylococcus aureus [11]; against Staphylococcus aureus [12]) was greater than 256 µg/mL throughout. For the same compound, the MIC in the test on Staphylococcus aureus [13] was greater than 256 µg/mL; in the test with Cutibacterium acnes [14], 64 µg/mL (≈ 255 µM); against Cutibacterium acnes [15], 64 µg/mL (≈ 255 µM); in the test on Cutibacterium acnes [16] it was 4 µg/mL (≈ 15.9 µM); with Cutibacterium acnes [17], 1 µg/mL (≈ 3.98 µM).

In the case of `CC(C)NC(=S)N/N=C/C=C/c1ccco1`, the MIC was greater than 256 µg/mL with Clostridioides difficile [1]; 64 µg/mL (≈ 270 µM) in the test with Clostridioides difficile [2]; greater than 256 µg/mL in the test on Clostridioides difficile [3]; 128 µg/mL (≈ 539 µM) against Clostridioides difficile [4]; greater than 256 µg/mL in [5]; greater than 256 µg/mL in test [6]. Further, the MIC (in test [7]; against Staphylococcus aureus [8]; against Staphylococcus aureus [9]; against Staphylococcus aureus [10]; against Staphylococcus aureus [11]; with Staphylococcus aureus [12]) was greater than 256 µg/mL throughout. For the same compound, the minimum inhibitory concentration (MIC) against Staphylococcus aureus [13] was greater than 256 µg/mL; with Cutibacterium acnes [14], 32 µg/mL (≈ 135 µM); in the test on Cutibacterium acnes [15], greater than 256 µg/mL; in the test with Cutibacterium acnes [16], 1 µg/mL (≈ 4.21 µM); against Cutibacterium acnes [17], 64 µg/mL (≈ 270 µM).

With `CC(C)NC(=S)N/N=C/C=C/c1ccc([N+](=O)[O-])o1`, the MIC was greater than 256 µg/mL in the test with Clostridioides difficile [1]; 64 µg/mL (≈ 227 µM) in the test on Clostridioides difficile [2]; greater than 256 µg/mL in the test with Clostridioides difficile [3]; 64 µg/mL (≈ 227 µM) in the test with Clostridioides difficile [4]; 64 µg/mL (≈ 227 µM) in [5]; greater than 256 µg/mL in test [6]. Moreover, the MIC in [7] is 64 µg/mL (≈ 227 µM); in the test on Staphylococcus aureus [8] it was greater than 256 µg/mL; in the test on Staphylococcus aureus [9] it was 256 µg/mL (≈ 907 µM); against Staphylococcus aureus [10], greater than 256 µg/mL; against Staphylococcus aureus [11], greater than 256 µg/mL; in the test with Staphylococcus aureus [12], greater than 256 µg/mL. The minimum inhibitory concentration (MIC) against Staphylococcus aureus [13] is greater than 256 µg/mL; against Cutibacterium acnes [14], 32 µg/mL (≈ 113 µM); against Cutibacterium acnes [15], 32 µg/mL (≈ 113 µM); in the test with Cutibacterium acnes [16], 32 µg/mL (≈ 113 µM); in the test on Cutibacterium acnes [17], 64 µg/mL (≈ 227 µM).

For the origin of these results see ChEMBL document CHEMBL1141626, “Thiosemicarbazones active against Clostridium difficile” (2008).
